We go through 167 variants from the RNAGym collection of RNA variant scans (doi:10.1038/nmeth.2970).

Sequences and labels used below:
B1: NELF-E aptamer (parent)
chain: CCCAACGACUGCCGAGCGAGAUUACGCUUGAGCGCCCCACUGAGGAUGCCCACGGGCGAUUGGGGCACGG

The variants in the data set derive from B1. Put plainly: HiTS-RAP. The conditions noted are these: with NELF-E (Drosophila). The gist of the method: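 Kd came from weighted Hill fits to the first binding curve, with intensities normalised to sequencing intensity and averaged per sequence, keeping only fits whose variance was below 1,000,000. That curve was imaged on an Illumina GAIIx flowcell, where sequenced aptamer DNA templates with a T7 promoter and ter site had been transcribed in situ by T7 RNA polymerase and halted by GST-Tus (30 minutes, 37°C). Before each image, clusters equilibrated for 30 minutes at room temperature with NELF-E-mOrange at 0.064 to 1000 nM in HEPES binding buffer.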
What is called Kd is the free concentration of one partner at which half of the binding sites on the other are occupied at equilibrium, for simple one-to-one binding. For the variant U29G A43U, the Kd was determined as 44 nM.

Turning to A31G G55A, the Kd was found to be 9.56 nM. The same measure for U29G G62U: 8.12 nM; for U29G G62A: 18.7 nM. On to A24G U61C, for which the Kd was 76.4 nM. The same measure for A24G U61G: 9.98 nM. With A24G U61A the figure was 34.7 nM. The same measure for A24G C38U: 8.33 nM; for U29G G65U: 6.57 nM; for U29G G65A: 4.59 nM. Consider A24G G45U, for which the Kd is 6.64 nM. Consider U23G C35U, for which the Kd was 11.5 nM. The same measure for U23G C35G: 7.07 nM; for U28A U29G: 4.82 nM; for U28A U29A: 4.14 nM.

Take U29C A67U: the Kd was determined as 5.08 nM.

In the case of G26A U41G, the Kd came to 4.19 nM. As for A24G G62A, the Kd came to 26.1 nM.

Turning to U23G U61A, the Kd was 31 nM. As for U23G U61G, the Kd worked out at 6.91 nM. As to U23G U61C, the Kd was 67.8 nM. Take U29A A67U: the Kd turned out to be 5.96 nM.

As to U29G U47G, the Kd came to 6.21 nM.

Take U29G U47A: the Kd turned out to be 11.1 nM.

Regarding A31G A43G, the Kd is 11.3 nM. The same measure for A24G: 5.47 nM; for A24U: 5.93 nM; for A24C: 5.86 nM. The same measure for A24G G34A: 8.56 nM; for U28G U41G: 5.18 nM. With U29G G63U, the Kd is 12.4 nM.

On to U29G G63A, for which the Kd was found to be 11.4 nM. With U23G G63A the figure was 20.3 nM; with U23G G63U, 12.9 nM; with U23G C53U, 4.17 nM. With U23G C53A the figure was 6.72 nM; with U23G C53G, 7.15 nM.

With U23G A59G, the Kd was 57.5 nM. With A24G G44A the figure was 18.5 nM; with U29G G45A, 74.1 nM. U29G G45U: the Kd stood at 5.6 nM. With U29C U41G the figure was 5.09 nM; with A31G U41G, 6.51 nM. The same measure for G26A A67G: 4.9 nM; for A24G U41A: 92.9 nM; for A24G U41G: 5.63 nM. With A24G A46G the figure was 11.5 nM; with A24G A46U, 58.5 nM; with C25G U41G, 6.42 nM. For A24G C51U, the Kd worked out at 8.86 nM. On to U29C C36U, for which the Kd was determined as 6 nM. As to U29G G56A, the Kd was found to be 5.64 nM. With U29G G56U, the Kd stood at 5.44 nM. The same measure for C25U U41G: 6.6 nM; for U23G A39U: 24.8 nM; for U23G A39G: 8.65 nM. As for U29G A59U, the equilibrium dissociation constant (Kd) amounted to 23.9 nM.

Regarding U29G A59G, the Kd was determined as 50.9 nM.

Consider U29G G54U, for which the Kd worked out at 6.72 nM. With U29G G54A the figure was 13.1 nM; with C27U U29G, 4.7 nM. The same measure for U23G G45A: 19.3 nM; for U23G G45U: 6.11 nM.

On to U23G G55A, for which the Kd turned out to be 7.34 nM. Turning to U23G G55U, the Kd amounted to 8.32 nM. As to U23G G55C, the Kd was determined as 6.97 nM.

Consider A24G C49U, for which the dissociation constant Kd was determined as 13.4 nM. On to U28C A39U, for which the Kd is 51.1 nM. With C27U the figure was 4.14 nM; with C27A, 4.28 nM.

With C27G, the Kd was found to be 5.01 nM. The same measure for U29G: 4.93 nM; for U29C: 4.9 nM. Turning to U29A, the Kd came out at 4.54 nM.

On to A24G G32U, for which the Kd turned out to be 6.57 nM. For the variant A24G G32A, the Kd amounted to 5.64 nM. Regarding U29G A67U, the Kd was determined as 6.79 nM. With U29G A67G the figure was 5.86 nM. In the case of U23G G58U, the Kd stood at 15.1 nM.

On to U23G G26A, for which the Kd was 6.05 nM.

For the variant U23G G26U, the Kd was found to be 6.03 nM.

Regarding A24G C35U, the Kd came to 9.45 nM.

U29G C50U: the Kd came to 15.4 nM. Take A24G G64U: the Kd amounted to 6.61 nM. Regarding A24G G64C, the Kd came out at 5.75 nM. The same measure for A24G G64A: 7.13 nM; for U29G U41C: 67.5 nM. Consider U29G U41A, for which the Kd is 78.7 nM. With U29G U41G the figure was 5.31 nM; with A24G C25U, 6.02 nM; with U23G C25U, 5.73 nM. The same measure for U23G C25G: 5.84 nM. With U29G G48U the figure was 6.22 nM. As to U29G G48A, the Kd was 11.3 nM. With U23G C37G the figure was 7.9 nM; with U23G C37U, 13.8 nM. The same measure for U23G C37A: 13.4 nM; for U29G C57U: 5.61 nM; for U29G G32A: 5.37 nM. With U23G A31U the figure was 6.53 nM. U23G A31G: the Kd came to 6.72 nM. The same measure for U29G C40U: 56.1 nM.

As for U29G C40G, the Kd is 5.85 nM. U23G C66U: the Kd was 6 nM. Consider U23G A67C, for which the Kd is 4.59 nM. With U23G A67U the figure was 7.58 nM; with U23G A67G, 6.23 nM. With C25G G26C the figure was 6 nM; with C25G G26U, 5.3 nM. The same measure for A24G C66U: 5.38 nM; for U23G U41C: 93.8 nM. Regarding U23G U41G, the Kd is 5.48 nM. Turning to U23G U41A, the Kd stood at 66.7 nM.

Turning to A24G C53G, the Kd stood at 7.46 nM. With A24G C53U, the Kd stood at 4.2 nM. With G26A C57U the figure was 6.13 nM; with A24G U60C, 12.8 nM; with U23G G64A, 6.56 nM. Regarding U23G G64C, the Kd was 6.24 nM. With U23G G64U the figure was 6.13 nM; with U29G G30A, 5.05 nM; with U29G G30C, 5.14 nM. On to U29G G30U, for which the Kd was found to be 5.81 nM.

As for C25U U29G, the Kd was determined as 6.54 nM. U23G G42U: the Kd worked out at 13.1 nM.

On to U23G G42A, for which the Kd worked out at 60.7 nM. With U23G C49G, the Kd worked out at 7.29 nM.

For U23G C49U, the Kd worked out at 15.6 nM. Take A24U U29G: the Kd was 6.22 nM.

In the case of U29G A31G, the Kd is 6.61 nM. With U29G A31U the figure was 6.06 nM; with U29G C51U, 8.19 nM; with U29G C51A, 8.11 nM. With U29G C51G, the Kd was 4.37 nM.

With U23G G30U, the Kd came out at 7.41 nM. For U23G G30A, the Kd was determined as 4.6 nM. As to A24G U47G, the Kd amounted to 7.22 nM. Take A24G U47A: the Kd is 13 nM. The same measure for U29G G55C: 5.81 nM. As for U29G G55U, the Kd was found to be 6.64 nM. In the case of U29G G55A, the Kd was found to be 7.74 nM. Regarding U23G C38U, the Kd amounted to 9.73 nM. Regarding U23G C38A, the Kd was 35.2 nM. With U29C C66U the figure was 5.81 nM.

For the variant U28C U41G, the Kd came to 11.9 nM. Take U28C U41C: the Kd was determined as 98.6 nM. The same measure for U23G G32A: 5.52 nM; for U23G G32U: 6.92 nM; for A24G A39U: 29.5 nM. For A24G A39G, the Kd was found to be 10.2 nM.

Consider G30A U41G, for which the Kd is 5.12 nM. With U23G G62A the figure was 15.5 nM; with U23G G62U, 9.09 nM. The same measure for A31G G32U: 4.81 nM. A31G G32A: the equilibrium dissociation constant (Kd) turned out to be 5.29 nM.

With U23G C51G, the Kd was 5.33 nM. The same measure for U23G C51U: 7.2 nM. The same measure for U29G U60A: 13.2 nM; for U29G U60C: 11.4 nM; for U23G G48A: 11 nM. The same measure for U23G G48U: 7.64 nM; for A31G G54A: 18.4 nM. A24G C36U: the Kd was 6.95 nM. On to A24G C36G, for which the Kd turned out to be 8.51 nM. Turning to G30A, the Kd was 4.41 nM. With G30U the figure was 5.41 nM. The same measure for G30C: 6.15 nM.
